Columns and labels:
Fibroblast = test: Incucyte cell viability with human fibroblast; format: toxicity, cell-based; settings: 10 µM, compound concentration 10 uM; also: filed as whole numbers so only -1 and 0 and 1 occur
U2OS = test: Multiplex assay against U2OS; format: toxicity, cell-based; settings: human
In short: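 Per cents of healthy-nucleus cells form the tubulin, mitochondrial-mass and membrane-permeability phenotype values. Live cells were stained at seeding with Hoechst33342, BioTracker Green Microtubule Cytoskeleton Dye, MitoTracker Red and Annexin V Alexa Fluor 680. After compound addition they were imaged on a CQ1 microscope at 37°C and 5% CO2, and CellPathfinder machine-learning gating split them into Hoechst high-intensity objects or normal cells, normal cells into healthy, pyknosed or fragmented nuclei, and pyknosed cells into mitotic or apoptotic.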

[1] = 12 h, 1 µM, compound concentration 1 uM, replicate 1
[2] = 12 h, 1 µM, compound concentration 1 uM, replicate 2
[3] = 12 h, 10 µM, compound concentration 10 uM, replicate 1
[4] = 12 h, 10 µM, compound concentration 10 uM, replicate 2
[5] = 24 h, 1 µM, compound concentration 1 uM, replicate 1
[6] = 24 h, 1 µM, compound concentration 1 uM, replicate 2
[7] = 24 h, 10 µM, compound concentration 10 uM, replicate 1
[8] = 24 h, 10 µM, compound concentration 10 uM, replicate 2
[9] = 48 h, 1 µM, compound concentration 1 uM, replicate 1
[10] = 48 h, 1 µM, compound concentration 1 uM, replicate 2
[11] = 48 h, 10 µM, compound concentration 10 uM, replicate 1
[12] = 48 h, 10 µM, compound concentration 10 uM, replicate 2

Cc1cc2c(cc1N1C(=O)c3cccc4c(CCCO)ccc(c34)C1=O)n(C)c(=O)n2C
Growth Rate (Fibroblast; 0 h, replicate number 2, timepoint 0 hours): 0 | Growth Rate (Fibroblast; 6 h, replicate number 1, timepoint 6 hours): 0 | Growth Rate (Fibroblast; 6 h, replicate number 2, timepoint 6 hours): 1 | Growth Rate (Fibroblast; 12 h, replicate number 1, timepoint 12 hours): 0 | Growth Rate (Fibroblast; 12 h, replicate number 2, timepoint 12 hours): 1 | Growth Rate (Fibroblast; 18 h, replicate number 1, timepoint 18 hours): 0 | Growth Rate (Fibroblast; 18 h, replicate number 2, timepoint 18 hours): 1 | Growth Rate (Fibroblast; 24 h, replicate number 1, timepoint 24 hours): 0 | Growth Rate (Fibroblast; 24 h, replicate number 2, timepoint 24 hours): 1 | Population Apoptotic (%) (U2OS; [1]): 50% | Population Fragmented Nuclei (%) (U2OS; [1]): 11% | Population Healthy Nuclei (%) (U2OS; [1]): 82% | Population Hoechst High Intensity Objects (%) (U2OS; [1]): 6% | Population Membrane Permeable-Phenotype (%) (U2OS; [1]): 4% | Population Mitochondria Different-Phenotype (%) (U2OS; [1]): 7% | Population Mitotic Cells (%) (U2OS; [1]): 50% | Population Normal (%) (U2OS; [1]): 93% | Population Pyknosed Nuclei (%) (U2OS; [1]): 5% | Population Tubulin-Different-Phenotype (%) (U2OS; [1]): 6% | Total Cell Count (U2OS; [1]): 179 | Population Apoptotic (%) (U2OS; [2]): 0% | Population Fragmented Nuclei (%) (U2OS; [2]): 6% | Population Healthy Nuclei (%) (U2OS; [2]): 90% | Population Hoechst High Intensity Objects (%) (U2OS; [2]): 8% | Population Membrane Permeable-Phenotype (%) (U2OS; [2]): 1% | Population Mitochondria Different-Phenotype (%) (U2OS; [2]): 22% | Population Mitotic Cells (%) (U2OS; [2]): 100% | Population Normal (%) (U2OS; [2]): 91% | Population Pyknosed Nuclei (%) (U2OS; [2]): 3% | Population Tubulin-Different-Phenotype (%) (U2OS; [2]): 24% | Total Cell Count (U2OS; [2]): 104 | Population Apoptotic (%) (U2OS; [3]): 54% | Population Fragmented Nuclei (%) (U2OS; [3]): 11% | Population Healthy Nuclei (%) (U2OS; [3]): 72% | Population Hoechst High Intensity Objects (%) (U2OS; [3]): 6% | Population Membrane Permeable-Phenotype (%) (U2OS; [3]): 16% | Population Mitochondria Different-Phenotype (%) (U2OS; [3]): 44% | Population Mitotic Cells (%) (U2OS; [3]): 45% | Population Normal (%) (U2OS; [3]): 93% | Population Pyknosed Nuclei (%) (U2OS; [3]): 15% | Population Tubulin-Different-Phenotype (%) (U2OS; [3]): 68% | Total Cell Count (U2OS; [3]): 166 | Population Apoptotic (%) (U2OS; [4]): 37% | Population Fragmented Nuclei (%) (U2OS; [4]): 20% | Population Healthy Nuclei (%) (U2OS; [4]): 63% | Population Hoechst High Intensity Objects (%) (U2OS; [4]): 9% | Population Membrane Permeable-Phenotype (%) (U2OS; [4]): 29% | Population Mitochondria Different-Phenotype (%) (U2OS; [4]): 77% | Population Mitotic Cells (%) (U2OS; [4]): 62% | Population Normal (%) (U2OS; [4]): 90% | Population Pyknosed Nuclei (%) (U2OS; [4]): 16% | Population Tubulin-Different-Phenotype (%) (U2OS; [4]): 96% | Total Cell Count (U2OS; [4]): 54 | Population Apoptotic (%) (U2OS; [5]): 38% | Population Fragmented Nuclei (%) (U2OS; [5]): 11% | Population Healthy Nuclei (%) (U2OS; [5]): 80% | Population Hoechst High Intensity Objects (%) (U2OS; [5]): 3% | Population Membrane Permeable-Phenotype (%) (U2OS; [5]): 5% | Population Mitochondria Different-Phenotype (%) (U2OS; [5]): 18% | Population Mitotic Cells (%) (U2OS; [5]): 61% | Population Normal (%) (U2OS; [5]): 96% | Population Pyknosed Nuclei (%) (U2OS; [5]): 7% | Population Tubulin-Different-Phenotype (%) (U2OS; [5]): 10% | Total Cell Count (U2OS; [5]): 176 | Population Apoptotic (%) (U2OS; [6]): 40% | Population Fragmented Nuclei (%) (U2OS; [6]): 7% | Population Healthy Nuclei (%) (U2OS; [6]): 87% | Population Membrane Permeable-Phenotype (%) (U2OS; [6]): 0% | Population Mitochondria Different-Phenotype (%) (U2OS; [6]): 27% | Population Mitotic Cells (%) (U2OS; [6]): 60% | Population Pyknosed Nuclei (%) (U2OS; [6]): 5% | Population Tubulin-Different-Phenotype (%) (U2OS; [6]): 17% | Total Cell Count (U2OS; [6]): 96 | Population Apoptotic (%) (U2OS; [7]): 59% | Population Fragmented Nuclei (%) (U2OS; [7]): 15% | Population Healthy Nuclei (%) (U2OS; [7]): 70% | Population Hoechst High Intensity Objects (%) (U2OS; [7]): 3% | Population Membrane Permeable-Phenotype (%) (U2OS; [7]): 5% | Population Mitochondria Different-Phenotype (%) (U2OS; [7]): 35% | Population Mitotic Cells (%) (U2OS; [7]): 40% | Population Normal (%) (U2OS; [7]): 96% | Population Pyknosed Nuclei (%) (U2OS; [7]): 14% | Population Tubulin-Different-Phenotype (%) (U2OS; [7]): 38% | Total Cell Count (U2OS; [7]): 159 | Population Apoptotic (%) (U2OS; [8]): 80% | Population Fragmented Nuclei (%) (U2OS; [8]): 18% | Population Healthy Nuclei (%) (U2OS; [8]): 62% | Population Hoechst High Intensity Objects (%) (U2OS; [8]): 11% | Population Membrane Permeable-Phenotype (%) (U2OS; [8]): 41% | Population Mitochondria Different-Phenotype (%) (U2OS; [8]): 76% | Population Mitotic Cells (%) (U2OS; [8]): 20% | Population Normal (%) (U2OS; [8]): 88% | Population Pyknosed Nuclei (%) (U2OS; [8]): 18% | Population Tubulin-Different-Phenotype (%) (U2OS; [8]): 76% | Total Cell Count (U2OS; [8]): 61 | Population Apoptotic (%) (U2OS; [9]): 65% | Population Fragmented Nuclei (%) (U2OS; [9]): 16% | Population Healthy Nuclei (%) (U2OS; [9]): 72% | Population Hoechst High Intensity Objects (%) (U2OS; [9]): 3% | Population Membrane Permeable-Phenotype (%) (U2OS; [9]): 4% | Population Mitochondria Different-Phenotype (%) (U2OS; [9]): 43% | Population Mitotic Cells (%) (U2OS; [9]): 35% | Population Normal (%) (U2OS; [9]): 96% | Population Pyknosed Nuclei (%) (U2OS; [9]): 11% | Population Tubulin-Different-Phenotype (%) (U2OS; [9]): 16% | Total Cell Count (U2OS; [9]): 187 | Population Apoptotic (%) (U2OS; [10]): 66% | Population Fragmented Nuclei (%) (U2OS; [10]): 6% | Population Healthy Nuclei (%) (U2OS; [10]): 90% | Population Hoechst High Intensity Objects (%) (U2OS; [10]): 10% | Population Membrane Permeable-Phenotype (%) (U2OS; [10]): 9% | Population Mitochondria Different-Phenotype (%) (U2OS; [10]): 49% | Population Mitotic Cells (%) (U2OS; [10]): 33% | Population Normal (%) (U2OS; [10]): 89% | Population Pyknosed Nuclei (%) (U2OS; [10]): 3% | Population Tubulin-Different-Phenotype (%) (U2OS; [10]): 28% | Total Cell Count (U2OS; [10]): 103 | Population Apoptotic (%) (U2OS; [11]): 79% | Population Fragmented Nuclei (%) (U2OS; [11]): 20% | Population Healthy Nuclei (%) (U2OS; [11]): 53% | Population Hoechst High Intensity Objects (%) (U2OS; [11]): 1% | Population Membrane Permeable-Phenotype (%) (U2OS; [11]): 12% | Population Mitochondria Different-Phenotype (%) (U2OS; [11]): 32% | Population Mitotic Cells (%) (U2OS; [11]): 20% | Population Normal (%) (U2OS; [11]): 98% | Population Pyknosed Nuclei (%) (U2OS; [11]): 25% | Population Tubulin-Different-Phenotype (%) (U2OS; [11]): 14% | Total Cell Count (U2OS; [11]): 154 | Population Apoptotic (%) (U2OS; [12]): 88% | Population Fragmented Nuclei (%) (U2OS; [12]): 22% | Population Healthy Nuclei (%) (U2OS; [12]): 45% | Population Hoechst High Intensity Objects (%) (U2OS; [12]): 8% | Population Membrane Permeable-Phenotype (%) (U2OS; [12]): 46% | Population Mitochondria Different-Phenotype (%) (U2OS; [12]): 57% | Population Mitotic Cells (%) (U2OS; [12]): 11% | Population Normal (%) (U2OS; [12]): 91% | Population Pyknosed Nuclei (%) (U2OS; [12]): 31% | Population Tubulin-Different-Phenotype (%) (U2OS; [12]): 30% | Total Cell Count (U2OS; [12]): 62

Source: ChEMBL document CHEMBL4689842, “EUbOPEN Chemogenomics Library wave 1” (2021)
